Source: ChEMBL document CHEMBL5058577, “EUbOPEN Chemogenomics Library 2 (Multiplex)” (2022)

Tested on: U2OS
Assay: Multiplex assay against U2OS
Format: toxicity, cell-based
Conditions: human
Method in brief: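 At seeding, live cells were stained with Hoechst33342, BioTracker Green Microtubule Cytoskeleton Dye, MitoTracker Red and Annexin V Alexa Fluor 680. After compound addition they were imaged on a CQ1 microscope at 37°C and 5% CO2, and CellPathfinder machine-learning gating sorted them into Hoechst high-intensity objects or normal cells, with normal cells further split into healthy, pyknosed or fragmented nuclei and pyknosed cells into mitotic or apoptotic. Tubulin, mitochondrial-mass and membrane-permeability phenotypes are given as per cents of cells with healthy nuclei.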

[1] = 12 h, 1 µM, compound concentration 1 uM, replicate 1
[2] = 12 h, 1 µM, compound concentration 1 uM, replicate 2
[3] = 12 h, 10 µM, compound concentration 10 uM, replicate 1
[4] = 12 h, 10 µM, compound concentration 10 uM, replicate 2
[5] = 24 h, 1 µM, compound concentration 1 uM, replicate 1
[6] = 24 h, 1 µM, compound concentration 1 uM, replicate 2
[7] = 24 h, 10 µM, compound concentration 10 uM, replicate 1
[8] = 24 h, 10 µM, compound concentration 10 uM, replicate 2
[9] = 48 h, 1 µM, compound concentration 1 uM, replicate 1
[10] = 48 h, 1 µM, compound concentration 1 uM, replicate 2
[11] = 48 h, 10 µM, compound concentration 10 uM, replicate 1
[12] = 48 h, 10 µM, compound concentration 10 uM, replicate 2

## CCCOc1ccc2[nH]cc(C3=CCNCC3)c2n1.Cl
[1]
  Population Apoptotic (%): 80%
  Population Fragmented Nuclei (%): 31%
  Population Healthy Nuclei (%): 58%
  Population Hoechst High Intensity Objects (%): 2%
  Population Membrane Permeable-Phenotype (%): 2%
  Population Mitochondria Different-Phenotype (%): 1%
  Population Mitotic Cells (%): 19%
  Population Normal (%): 97%
  Population Pyknosed Nuclei (%): 9%
  Population Tubulin-Different-Phenotype (%): 1%
  Total Cell Count: 218
[2]
  Population Apoptotic (%): 87%
  Population Fragmented Nuclei (%): 13%
  Population Healthy Nuclei (%): 78%
  Population Hoechst High Intensity Objects (%): 1%
  Population Membrane Permeable-Phenotype (%): 11%
  Population Mitochondria Different-Phenotype (%): 7%
  Population Mitotic Cells (%): 12%
  Population Normal (%): 98%
  Population Pyknosed Nuclei (%): 8%
  Population Tubulin-Different-Phenotype (%): 5%
  Total Cell Count: 98
[3]
  Population Apoptotic (%): 86%
  Population Fragmented Nuclei (%): 24%
  Population Healthy Nuclei (%): 66%
  Population Hoechst High Intensity Objects (%): 4%
  Population Membrane Permeable-Phenotype (%): 6%
  Population Mitochondria Different-Phenotype (%): 5%
  Population Mitotic Cells (%): 13%
  Population Normal (%): 96%
  Population Pyknosed Nuclei (%): 8%
  Population Tubulin-Different-Phenotype (%): 3%
  Total Cell Count: 275
[4]
  Population Apoptotic (%): 60%
  Population Fragmented Nuclei (%): 17%
  Population Healthy Nuclei (%): 74%
  Population Hoechst High Intensity Objects (%): 0%
  Population Membrane Permeable-Phenotype (%): 12%
  Population Mitotic Cells (%): 40%
  Population Normal (%): 100%
  Population Pyknosed Nuclei (%): 7%
  Population Tubulin-Different-Phenotype (%): 6%
  Total Cell Count: 134
[5]
  Population Apoptotic (%): 70%
  Population Fragmented Nuclei (%): 27%
  Population Healthy Nuclei (%): 61%
  Population Hoechst High Intensity Objects (%): 1%
  Population Membrane Permeable-Phenotype (%): 6%
  Population Mitochondria Different-Phenotype (%): 1%
  Population Mitotic Cells (%): 29%
  Population Normal (%): 98%
  Population Pyknosed Nuclei (%): 10%
  Population Tubulin-Different-Phenotype (%): 3%
  Total Cell Count: 252
[6]
  Population Apoptotic (%): 90%
  Population Fragmented Nuclei (%): 18%
  Population Healthy Nuclei (%): 73%
  Population Hoechst High Intensity Objects (%): 2%
  Population Membrane Permeable-Phenotype (%): 3%
  Population Mitochondria Different-Phenotype (%): 3%
  Population Mitotic Cells (%): 9%
  Population Normal (%): 97%
  Population Pyknosed Nuclei (%): 8%
  Population Tubulin-Different-Phenotype (%): 2%
  Total Cell Count: 138
[7]
  Population Apoptotic (%): 92%
  Population Fragmented Nuclei (%): 25%
  Population Healthy Nuclei (%): 66%
  Population Hoechst High Intensity Objects (%): 3%
  Population Membrane Permeable-Phenotype (%): 5%
  Population Mitochondria Different-Phenotype (%): 3%
  Population Mitotic Cells (%): 7%
  Population Normal (%): 96%
  Population Pyknosed Nuclei (%): 8%
  Population Tubulin-Different-Phenotype (%): 3%
  Total Cell Count: 323
[8]
  Population Apoptotic (%): 72%
  Population Fragmented Nuclei (%): 14%
  Population Healthy Nuclei (%): 78%
  Population Hoechst High Intensity Objects (%): 0%
  Population Membrane Permeable-Phenotype (%): 11%
  Population Mitochondria Different-Phenotype (%): 2%
  Population Mitotic Cells (%): 27%
  Population Normal (%): 99%
  Population Pyknosed Nuclei (%): 6%
  Population Tubulin-Different-Phenotype (%): 4%
  Total Cell Count: 162
[9]
  Population Apoptotic (%): 91%
  Population Fragmented Nuclei (%): 19%
  Population Healthy Nuclei (%): 69%
  Population Hoechst High Intensity Objects (%): 2%
  Population Membrane Permeable-Phenotype (%): 5%
  Population Mitochondria Different-Phenotype (%): 3%
  Population Mitotic Cells (%): 8%
  Population Normal (%): 97%
  Population Pyknosed Nuclei (%): 10%
  Population Tubulin-Different-Phenotype (%): 1%
  Total Cell Count: 350
[10]
  Population Apoptotic (%): 75%
  Population Healthy Nuclei (%): 74%
  Population Membrane Permeable-Phenotype (%): 9%
  Population Mitotic Cells (%): 25%
  Population Pyknosed Nuclei (%): 6%
  Population Tubulin-Different-Phenotype (%): 3%
  Total Cell Count: 183
[11]
  Population Apoptotic (%): 100%
  Population Fragmented Nuclei (%): 18%
  Population Healthy Nuclei (%): 75%
  Population Hoechst High Intensity Objects (%): 4%
  Population Membrane Permeable-Phenotype (%): 5%
  Population Mitochondria Different-Phenotype (%): 2%
  Population Mitotic Cells (%): 0%
  Population Normal (%): 95%
  Population Pyknosed Nuclei (%): 6%
  Population Tubulin-Different-Phenotype (%): 3%
  Total Cell Count: 423
[12]
  Population Apoptotic (%): 94%
  Population Fragmented Nuclei (%): 13%
  Population Healthy Nuclei (%): 78%
  Population Hoechst High Intensity Objects (%): 0%
  Population Membrane Permeable-Phenotype (%): 6%
  Population Mitochondria Different-Phenotype (%): 3%
  Population Mitotic Cells (%): 5%
  Population Normal (%): 99%
  Population Pyknosed Nuclei (%): 7%
  Total Cell Count: 243
